# Most compounds without a hit are left out; they make up all but 1.9% or so of the library.
# M5 PAM: human M5 muscarinic receptor positive allosteric modulators, primary screen, CHO-K1 cells, Fluo-8 calcium fluorescence | Muscarinic acetylcholine receptor M5 (Homo sapiens), P08912 | CHO-K1 hM5, ACh EC20 PAM; 0% = ACh EC20, 100% = ACh EC100 | activation, % at 3 µM | 360,000 compounds, 0.3% hits | AID 624038, 2012;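 active = activation above the run cutoff, the mean activation of all test compounds plus 3 SD, cut at about 18% in these data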
# Target sequence (P08912 whole entry, looked up): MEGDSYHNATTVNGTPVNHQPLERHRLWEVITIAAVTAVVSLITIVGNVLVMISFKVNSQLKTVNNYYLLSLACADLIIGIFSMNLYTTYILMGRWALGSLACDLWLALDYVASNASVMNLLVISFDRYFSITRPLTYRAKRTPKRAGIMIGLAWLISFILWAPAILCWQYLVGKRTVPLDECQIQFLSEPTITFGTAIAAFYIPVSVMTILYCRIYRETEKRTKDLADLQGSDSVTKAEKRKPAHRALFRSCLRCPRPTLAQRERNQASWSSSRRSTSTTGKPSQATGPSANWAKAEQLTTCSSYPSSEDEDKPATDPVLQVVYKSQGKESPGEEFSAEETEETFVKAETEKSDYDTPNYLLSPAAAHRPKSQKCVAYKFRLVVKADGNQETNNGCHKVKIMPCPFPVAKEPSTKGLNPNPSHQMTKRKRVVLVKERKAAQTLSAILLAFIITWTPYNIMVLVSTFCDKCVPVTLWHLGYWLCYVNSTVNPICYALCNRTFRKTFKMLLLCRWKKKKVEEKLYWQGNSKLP
#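 system = human M5 receptor in CHO-K1 cells | compound = one concentration, 3 µM final (nominal) | schedule = Post-acetylcholine fluorescence recording 140 s | signal = Fluo-8 calcium dye fluorescence, kinetic read | benchmarks = low control EC20 acetylcholine (0%), high control EC100 acetylcholine (100%) | repeats = singlicate, one well per test compound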
# M4 ag: human M4 muscarinic receptor agonists, primary screen, CHO-K1 cells, Fluo-8 calcium fluorescence | activation, % at 3 µM | CHO-K1 hM4/Gqi5; vehicle 0%, full acetylcholine response 100% | Muscarinic acetylcholine receptor M4 (Homo sapiens), P08173 | 360,000 compounds, 0.14% hits;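 active = activation above the run mean over all test wells plus 3 SD, cut at about 32% in these data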;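 also: peak over basal fluorescence ratio per well then scaled between controls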
# CHRM4 antagonist: human M4 muscarinic receptor antagonists, primary screen, CHO cells, Fluo-8 calcium fluorescence; Muscarinic acetylcholine receptor M4 (Homo sapiens), P08173; CHO-hM4 cells, ACh EC80; inhibition, % at 3 µM; 360,000 compounds, 0.73% hits; AID 624125, 2012;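 active = inhibition above its plate's cutoff, the mean inhibition of sample wells plus 3 SD, cut at about 27% in these data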
# CHRM5 antagonist: human M5 muscarinic receptor antagonists, primary screen, CHO cells, Fluo-8 calcium fluorescence | 360,000 compounds, 0.59% hits | inhibition, % at 3 µM | Muscarinic acetylcholine receptor M5 (Homo sapiens), P08912 | CHO-hM5 cells, ACh EC80;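 active = inhibition above a per-plate cutoff, the mean of that plate's test compounds plus 3 SD, cut at about 27% in these data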
# CHRM4 PAM: human M4 muscarinic receptor positive allosteric modulators, primary screen, CHO-K1 cells, Fluo-8 calcium fluorescence; Muscarinic acetylcholine receptor M4 (Homo sapiens), P08173; CHO-K1 hM4/Gqi5, ACh EC20; 0% = ACh EC20, 100% = maximal ACh; activation, % at 3 µM; 360,000 compounds, 0.4% hits; AID 624126, 2012;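 active = activation above its plate's cutoff, the mean activation of sample wells plus 3 SD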
# CHRM5 agonist: human M5 muscarinic receptor agonists, primary screen, CHO-K1 cells, Fluo-8 calcium fluorescence; Muscarinic acetylcholine receptor M5 (Homo sapiens), P08912; CHO-K1 hM5 cells; 0% DMSO wells, 100% maximal acetylcholine response; activation, % at 3 µM; 360,000 compounds, 0.19% hits;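 active = activation above the run's mean over test compounds plus 3 SD, cut at about 23% in these data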;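 also: signal is peak over basal fluorescence ratio across the kinetic read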
# Numbers stand for hits; . = inactive; ! = a repeat was not active.
SMILES,M5 PAM,M4 ag,CHRM4 antagonist,CHRM5 antagonist,CHRM4 PAM,CHRM5 agonist
CCN(CC)c1ccc(/C=C/C(=O)C2C(=O)C=C(C)OC2=O)cc1 (stereo not drawn),.,49,.,42,.,184
COC(=O)Cc1ccc(NC(=S)N2CCN(C(=O)C3CCCO3)CC2)cc1 (stereo not drawn),.,.,.,.,.,.
COc1ccccc1C(C)NCC(=O)NCc1ccc(C)cc1 (stereo not drawn),.,.,.,.,.,.
COc1ccc(NC(=O)c2cc(S(=O)(=O)N3CCCC3)c[nH]2)cc1,.,.,.,.,.,.
O=C(Nc1ccc(Oc2ccccc2)nc1)C1CCN(Cc2cccc(F)c2)CC1,.,.,.,31,.,.
CC(C)(C)c1ccc(OCC(=O)NNC(=O)c2cccnc2)cc1,.,.,.,.,.,.
COc1ccc(N2CCN(c3ncnc4c3[nH]c3ccccc34)CC2)cc1,.,.,28.4,28.4,.,.
Cc1cc(/C=C2\NC(=S)N(C)C2=O)ccc1N1CCCC1,.,81.8,44.9,58.9,.,138.5
Cc1ccc(C(O)(CCN2CCCCC2)c2ccccc2)cc1 (stereo not drawn),.,.,93,96,.,.
CCCN(C#N)c1nc(NCC)nc(NC(C)C)n1,.,.,.,53,.,.
O=C(COC(=O)c1cccc(OC(F)F)c1)NC1CCCC1,.,.,.,.,.,.
CN(C)CCOC(c1ccccc1)c1ccccc1,.,.,32.0!,34.7,.,.
CN(C)CCOC(c1ccccc1)c1ccccc1 (tested in a mixture with another compound),.,.,36.9,52.6,.,.
CC(=O)Nc1ccc(S(=O)(=O)N2CCC(=O)Nc3ccccc32)cc1,.,.,.,.,.,.
O=C(CSc1nc(O)cc(=O)[nH]1)N1CCOCC1,.,.,.,.,.,.
CCN1C(=O)/C(=C/c2ccc(N3CCCC3)cc2)NC1=S,.,58.4,36.8,58.9,.,96.5
CC(C)OC(=O)n1c(=S)oc2ccccc21,.,.,.,.,.,.
COC(=O)c1c(C)oc2ccc(N(C(=O)c3ccncc3)S(=O)(=O)c3ccc4ccccc4c3)cc12,.,.,33.1,.,.,.
COc1cccc(C(=O)NCCSCc2ccccc2Cl)c1,18,.,.,.,.,.
CCCOc1ccc(C(=O)NNC(=S)NC(=O)c2ccccc2)cc1,.,136,27,.,.,78
C#CCOc1ccc2ccccc2c1/C=C(/C#N)c1ccc(C(=O)O)cc1,.,.,.,.,.,.
C=CCn1c(SC)nnc1-c1cccc([N+](=O)[O-])c1,.,.,.,.,.,.
c1ccc(CCn2nnc3ccccc32)cc1,.,.,.,.,.,.
O=C(CCCN=C1NS(=O)(=O)c2ccccc21)OCC(=O)c1ccccc1,.,.,.,.,.,.
CCS(=O)(=O)Nc1cccc(-c2cn3c(n2)SCC3)c1,.,.,.,.,.,.
SMILES,M5 PAM,M4 ag,CHRM4 antagonist,CHRM5 antagonist,CHRM4 PAM,CHRM5 agonist
Cc1ccc2c(Cl)cc(Cl)c(OCC(=O)O)c2n1,.,.,.,.,.,.
O=S(=O)(c1ccc(Cl)cc1)N1CCN(C2CCN(Cc3ccccc3)CC2)CC1,.,.,.,.,.,.
CCOc1ccccc1NC(=O)c1cc(C(=O)Nc2ccccc2OCC)cc(N2C(=O)CCC2=O)c1,.,.,.,29,.,.
O=C(NNC(=O)c1cccc2ccccc12)c1cccc(Br)c1,.,.,.,.,.,.
O=C(Nc1ccccc1Cl)c1cc(S(=O)(=O)N2CCCC(C(=O)O)C2)ccc1F (stereo not drawn),.,.,.,.,51,.
O=C(CSc1nn(-c2ccccc2)c(=S)s1)Nn1cnnc1,.,.,.,.,.,.
COc1ccc(N2C(=O)CSC2c2cccc(OC)c2OC)cc1 (stereo not drawn),.,.,.,.,.,.
O=C1CC(N2CCN(C/C=C/c3ccccc3)CC2)C(=O)N1Cc1cccs1 (stereo not drawn),.,.,34,39,.,.
O=C(CCc1nnc2n(CCc3ccccc3)c(=O)c3ccccc3n12)NCCCN1CCCCC1,.,.,37,.,.,.
CC(=O)N1CCN(c2ccc(Oc3ccc([N+](=O)[O-])c(C(F)(F)F)c3)cc2)CC1,.,.,.,27.3,.,.
CCOC(=O)C1CCc2c(ccc3ccccc23)N1CCC#N (stereo not drawn),.,.,.,29,.,.
O=C(CCn1cccn1)N1CCCC(Nc2ccc(F)c(F)c2)C1 (stereo not drawn),.,.,.,.,.,.
COc1cc(NC(=O)c2c(F)c(F)c(F)c(F)c2F)c(OC)cc1Cl,.,.,36,.,.,.
C=CCSC1=C(C#N)C(c2ccccc2Cl)C(C(=O)c2cccs2)C(O)(C(F)(F)F)N1 (stereo not drawn),.,.,.,27,.,.
CCN(CC)C1=CC2=CC(=C(C#N)C#N)CCC2CC1 (stereo not drawn),.,209.6,42.0,61.1,.,383.9
CN(/N=C/c1ccncc1)c1cnn(-c2ccc(F)c(Cl)c2)c(=O)c1Cl,.,.,.,.,.,.
COc1ccc(N(C(=O)C2CSC(=O)C2)C(C(=O)NC(C)(C)C)c2ccncc2)cc1 (stereo not drawn),.,.,.,.,.,.
O=C(CSc1nnc(-c2ccco2)n1Cc1ccco1)NCc1cccs1,.,.,.,.,.,.
CCNC(=S)Nc1cccc(S(=O)(=O)Nc2ccccc2OC)c1,.,.,.,.,.,.
CCc1cc(=O)oc2cc(OCC(N)=O)c(Cl)cc12,.,.,.,.,.,.
OC(C#CCCN1CCCCC1)(c1ccccc1)C1CCCCC1 (stereo not drawn),.,.,97,98,.,.
Cc1cc(C(C)(C)CC(C)(C)C)ccc1OCCOCC[N+](C)(C)Cc1ccccc1,.,.,27,.,.,.
Cc1nnc(SCCn2c(N3CCC(C)CC3)nc3c2c(=O)[nH]c(=O)n3C)s1,.,.,.,.,.,.
CCN(CC)CCNC(=O)c1ccc(NC(C)=O)cc1,.,.,.,.,.,.
CCCN1C(=O)/C(=C/c2ccc(N3CCCC3)c(C)c2)NC1=S,.,77.0,53.5,62.2,.,69.4
CC(C)c1nc2oc3c(N(C)CCO)ncnc3c2c2c1CCC2,.,.,.,.,.,.
